Measurements taken from ChEMBL document CHEMBL3297689, “Phenylalanine-Based Inactivator of AKT Kinase: Design, Synthesis, and Biological Evaluation” (ACS Med Chem Lett, 2014).
One block for each compound: values may come before it. Where a SMILES comes first, the peptide text is derived from it. [ ]: non-standard residue; d: D form. NMeV = CN[C@H](C(=O)O)C(C)C; GABA = NCCCC(=O)O

Experiments:
[1] = molecular target: T1, RAC-alpha serine/threonine-protein kinase (Homo sapiens, UniProt P31749); experiment: Inhibition of AKT1 (unknown origin) after 1 hr by Z'-LYTE kinase assay in presence of 75 uM ATP
[2] = molecular target: T1, RAC-alpha serine/threonine-protein kinase; experiment: Inhibition of AKT1 (unknown origin) after 30 mins by scintillation counting analysis in presence of 100 uM ATP
[3] = molecular target: Cyclin-dependent kinase 1/cyclin B1 (Homo sapiens) (UniProt P06493+P14635); experiment: Inhibition of CDK1/cyclinB (unknown origin) at 1 uM in presence of 100 uM ATP; assay type: protein-complex assay
[4] = molecular target: PAS domain-containing serine/threonine-protein kinase (Homo sapiens) (UniProt Q96RG2); experiment: Inhibition of PASK (unknown origin) at 1 uM in presence of 100 uM ATP
[5] = Selectivity index, ratio of IC50 for human HCT116 cells to IC50 for recombinant AKT (unknown origin); parameters: species or system HCT-116
[6] = Selectivity index, ratio of IC50 for human NCI-H460 cells to IC50 for recombinant AKT (unknown origin)
[7] = molecular target: Ribosomal protein S6 kinase alpha-5 (Homo sapiens) (UniProt O75582); experiment: Inhibition of MSK1 (unknown origin) at 1 uM in presence of 100 uM ATP
[8] = molecular target: 5'-AMP-activated protein kinase catalytic subunit alpha-1 (Homo sapiens) (UniProt Q13131); experiment: Inhibition of AMPKalpha1 (unknown origin) at 1 uM in presence of 100 uM ATP
[9] = molecular target: CDK2/Cyclin A2 (Homo sapiens) (UniProt P24941+P20248); experiment: Inhibition of CDK2/cyclinA (unknown origin) at 1 uM in presence of 100 uM ATP; assay type: protein-complex assay
[10] = molecular target: 3-phosphoinositide-dependent protein kinase 1 (Homo sapiens) (UniProt O15530); experiment: Inhibition of PDK1 (unknown origin) at 1 uM in presence of 100 uM ATP
[11] = molecular target: Vascular endothelial growth factor receptor 2 (Homo sapiens) (UniProt P35968); experiment: Inhibition of VEGFR2 (unknown origin) at 1 uM in presence of 100 uM ATP
[12] = molecular target: Serine/threonine-protein kinase Chk2 (Homo sapiens) (UniProt O96017); experiment: Inhibition of CHK2 (unknown origin) at 1 uM in presence of 100 uM ATP
[13] = molecular target: Platelet-derived growth factor receptor alpha (Homo sapiens) (UniProt P16234); experiment: Inhibition of PDGFRA (unknown origin) at 1 uM in presence of 100 uM ATP
[14] = molecular target: Mitogen-activated protein kinase 3 (Homo sapiens) (UniProt P27361); experiment: Inhibition of MAPK3 (unknown origin) at 1 uM in presence of 100 uM ATP
[15] = molecular target: Hepatocyte growth factor receptor (Homo sapiens) (UniProt P08581); experiment: Inhibition of MET (unknown origin) at 1 uM in presence of 100 uM ATP
[16] = molecular target: Tyrosine-protein kinase Lyn (Homo sapiens) (UniProt P07948); experiment: Inhibition of LYN A (unknown origin) at 1 uM in presence of 100 uM ATP
[17] = organism: Homo sapiens; experiment: Inhibition of PKAalpha (unknown origin) at 1 uM in presence of 100 uM ATP
[18] = molecular target: Serine/threonine-protein kinase PLK1 (Homo sapiens) (UniProt P53350); experiment: Inhibition of PLK1 (unknown origin) at 1 uM in presence of 100 uM ATP
[19] = molecular target: Proto-oncogene tyrosine-protein kinase Src (Homo sapiens) (UniProt P12931); experiment: Inhibition of SRC (unknown origin) at 1 uM in presence of 100 uM ATP
[20] = molecular target: Epidermal growth factor receptor (Homo sapiens) (UniProt P00533); experiment: Inhibition of EGFR (unknown origin) at 1 uM in presence of 100 uM ATP
[21] = molecular target: Calcium/calmodulin-dependent protein kinase type IV (Homo sapiens) (UniProt Q16566); experiment: Inhibition of CAMK-4 (unknown origin) at 1 uM in presence of 100 uM ATP
[22] = molecular target: Dual specificity mitogen-activated protein kinase kinase 1 (Homo sapiens) (UniProt Q02750); experiment: Inhibition of MEK1 (unknown origin) at 1 uM in presence of 100 uM ATP
[23] = molecular target: Ribosomal protein S6 kinase alpha-1 (Homo sapiens) (UniProt Q15418); experiment: Inhibition of RSK1 (unknown origin) at 1 uM in presence of 100 uM ATP
[24] = organism: Homo sapiens; experiment: Selectivity for AKT1 (unknown origin) over PKAalpha (unknown origin)
Outline: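 Selectivity is the PKAα IC50 divided by the AKT1 IC50. Both IC50s were measured in the FRET-based Z′-LYTE peptide-phosphorylation assay.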

[25] = molecular target: cAMP-dependent protein kinase catalytic subunit PRKX (Homo sapiens) (UniProt P51817); experiment: Inhibition of PRKX (unknown origin) at 1 uM in presence of 100 uM ATP
[26] = molecular target: Mitogen-activated protein kinase 1 (Homo sapiens) (UniProt P28482); experiment: Inhibition of MAPK1 (unknown origin) at 1 uM in presence of 100 uM ATP
[27] = molecular target: MAP kinase-interacting serine/threonine-protein kinase 1 (Homo sapiens) (UniProt Q9BUB5); experiment: Inhibition of MKNK1 (unknown origin) at 1 uM in presence of 100 uM ATP
[28] = molecular target: AMP-activated protein kinase, AMPK (Homo sapiens) (UniProt P54646+O43741+P54619+Q9UGJ0+Q9Y478+Q13131+Q9UGI9); experiment: Inhibition of AMPKalpha1/beta1/gamma1 (unknown origin) at 1 uM in presence of 100 uM ATP; assay type: protein-complex assay
[29] = molecular target: Maternal embryonic leucine zipper kinase (Homo sapiens) (UniProt Q14680); experiment: Inhibition of MELK (unknown origin) at 1 uM in presence of 100 uM ATP
[30] = Growth inhibition of human HCT116 cells after 72 hrs by coulter counter method; assay type: functional, cell-based; details: HCT-116, 72 h
[31] = molecular target: Receptor tyrosine-protein kinase erbB-4 (Homo sapiens) (UniProt Q15303); experiment: Inhibition of ERBB4 (unknown origin) at 1 uM in presence of 100 uM ATP
[32] = molecular target: Calcium/calmodulin-dependent protein kinase type 1D (Homo sapiens) (UniProt Q8IU85); experiment: Inhibition of CAMK1D (unknown origin) at 1 uM in presence of 100 uM ATP
[33] = molecular target: cGMP-dependent protein kinase 1 (Homo sapiens) (UniProt Q13976); experiment: Inhibition of PRKG1 (unknown origin) at 1 uM in presence of 100 uM ATP
[34] = molecular target: Protein kinase C theta type (Homo sapiens) (UniProt Q04759); experiment: Inhibition of PKCtheta (unknown origin) at 1 uM in presence of 100 uM ATP
[35] = system: NCI-H460; experiment: Growth inhibition of human NCI-H460 cells after 72 hrs by coulter counter method; assay type: functional, cell-based; details: NCI-H460, 72 h
[36] = molecular target: Ribosomal protein S6 kinase beta-1 (Homo sapiens) (UniProt P23443); experiment: Inhibition of p70S6K (unknown origin) at 1 uM in presence of 100 uM ATP
[37] = molecular target: Tyrosine-protein kinase SYK (Homo sapiens) (UniProt P43405); experiment: Inhibition of SYK (unknown origin) at 1 uM in presence of 100 uM ATP
[38] = molecular target: Testis-specific serine/threonine-protein kinase 1 (Homo sapiens) (UniProt Q9BXA7); experiment: Inhibition of TSSK1 (unknown origin) at 1 uM in presence of 100 uM ATP
[39] = molecular target: Mitogen-activated protein kinase 14 (Homo sapiens) (UniProt Q16539); experiment: Inhibition of MAPK14 (unknown origin) at 1 uM in presence of 100 uM ATP
[40] = molecular target: Aurora kinase A (Homo sapiens) (UniProt O14965); experiment: Inhibition of AURKA (unknown origin) at 1 uM in presence of 100 uM ATP
[41] = molecular target: MAP kinase-activated protein kinase 2 (Homo sapiens) (UniProt P49137); experiment: Inhibition of MAPKAPK2 (unknown origin) at 1 uM in presence of 100 uM ATP
[42] = molecular target: T1, RAC-alpha serine/threonine-protein kinase; experiment: Inhibition of AKT1 (unknown origin) at 1 uM in presence of 100 uM ATP
[43] = Inhibition of PKAalpha (unknown origin) after 1 hr by Z'-LYTE kinase assay in presence of 4 uM ATP; parameters: species or system Homo sapiens
Outline: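 Z′-LYTE FRET assay measuring phosphorylation of a peptide substrate by recombinant kinase, independent of mechanism. IC50 is the average of three independent experiments, with 95% confidence intervals.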

[44] = molecular target: Tyrosine-protein kinase CSK (Homo sapiens) (UniProt P41240); experiment: Inhibition of CSK (unknown origin) at 1 uM in presence of 100 uM ATP
[45] = molecular target: Protein kinase C alpha type (Homo sapiens) (UniProt P17252); experiment: Inhibition of PKCalpha (unknown origin) at 1 uM in presence of 100 uM ATP
[46] = molecular target: Vascular endothelial growth factor receptor 1 (Homo sapiens) (UniProt P17948); experiment: Inhibition of FLT1 (unknown origin) at 1 uM in presence of 100 uM ATP
[47] = molecular target: Serine/threonine-protein kinase MARK1 (Homo sapiens) (UniProt Q9P0L2); experiment: Inhibition of MARK1 (unknown origin) at 1 uM in presence of 100 uM ATP
[48] = molecular target: Mitogen-activated protein kinase kinase kinase kinase 5 (Homo sapiens) (UniProt Q9Y4K4); experiment: Inhibition of MAP4K5 (unknown origin) at 1 uM in presence of 100 uM ATP
[49] = molecular target: Serine/threonine-protein kinase Chk1 (Homo sapiens) (UniProt O14757); experiment: Inhibition of CHK1 (unknown origin) at 1 uM in presence of 100 uM ATP
[50] = molecular target: Serine/threonine-protein kinase Sgk1 (Homo sapiens) (UniProt O00141); experiment: Inhibition of SGK1 (unknown origin) at 1 uM in presence of 100 uM ATP
[51] = molecular target: T1, RAC-alpha serine/threonine-protein kinase; experiment: Irreversible inhibition of AKT1 (unknown origin) Z'-LYTE kinase assay in presence of ATP; details: TDE = time-dependent effect
Outline: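 Recombinant AKT1 activity read by the FRET-based Z′-LYTE kit, which measures phosphorylation of a peptide substrate. […] IC50 values are averages of three independent experiments with 95% confidence intervals.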

[52] = molecular target: Tyrosine-protein kinase ABL1 (Homo sapiens) (UniProt P00519); experiment: Inhibition of ABL1 (unknown origin) at 1 uM in presence of 100 uM ATP
[53] = molecular target: Focal adhesion kinase 1 (Homo sapiens) (UniProt Q05397); experiment: Inhibition of PTK2 (unknown origin) at 1 uM in presence of 100 uM ATP

T1 sequence (P31749 whole entry): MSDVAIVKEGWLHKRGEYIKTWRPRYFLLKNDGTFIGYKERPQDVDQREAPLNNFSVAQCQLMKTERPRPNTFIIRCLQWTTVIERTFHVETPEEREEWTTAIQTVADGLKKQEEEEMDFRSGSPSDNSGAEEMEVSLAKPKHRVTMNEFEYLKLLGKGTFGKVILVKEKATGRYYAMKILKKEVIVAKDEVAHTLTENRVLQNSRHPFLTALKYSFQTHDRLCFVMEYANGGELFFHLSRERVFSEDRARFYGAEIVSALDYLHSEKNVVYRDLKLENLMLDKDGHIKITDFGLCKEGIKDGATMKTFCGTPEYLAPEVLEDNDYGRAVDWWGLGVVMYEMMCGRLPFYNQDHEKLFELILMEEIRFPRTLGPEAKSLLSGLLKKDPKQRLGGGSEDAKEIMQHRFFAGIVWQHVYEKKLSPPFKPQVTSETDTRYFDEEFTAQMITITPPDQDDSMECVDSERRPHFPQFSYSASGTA
Serine/threonine-protein kinase Chk1 (Homo sapiens), sequence (O14757 whole entry): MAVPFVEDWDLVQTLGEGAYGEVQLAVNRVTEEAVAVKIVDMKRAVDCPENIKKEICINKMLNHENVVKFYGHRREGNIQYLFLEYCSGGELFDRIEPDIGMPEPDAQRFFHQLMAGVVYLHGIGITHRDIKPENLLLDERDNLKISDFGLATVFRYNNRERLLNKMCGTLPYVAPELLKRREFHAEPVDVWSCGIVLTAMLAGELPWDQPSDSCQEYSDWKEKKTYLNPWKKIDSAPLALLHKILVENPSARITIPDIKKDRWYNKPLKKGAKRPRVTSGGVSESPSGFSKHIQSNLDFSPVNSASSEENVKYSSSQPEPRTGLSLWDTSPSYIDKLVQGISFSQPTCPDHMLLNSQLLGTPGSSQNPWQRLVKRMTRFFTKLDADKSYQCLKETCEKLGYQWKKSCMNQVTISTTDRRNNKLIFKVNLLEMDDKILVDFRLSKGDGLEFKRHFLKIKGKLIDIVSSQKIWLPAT
Mitogen-activated protein kinase 1 (Homo sapiens), sequence (P28482 whole entry): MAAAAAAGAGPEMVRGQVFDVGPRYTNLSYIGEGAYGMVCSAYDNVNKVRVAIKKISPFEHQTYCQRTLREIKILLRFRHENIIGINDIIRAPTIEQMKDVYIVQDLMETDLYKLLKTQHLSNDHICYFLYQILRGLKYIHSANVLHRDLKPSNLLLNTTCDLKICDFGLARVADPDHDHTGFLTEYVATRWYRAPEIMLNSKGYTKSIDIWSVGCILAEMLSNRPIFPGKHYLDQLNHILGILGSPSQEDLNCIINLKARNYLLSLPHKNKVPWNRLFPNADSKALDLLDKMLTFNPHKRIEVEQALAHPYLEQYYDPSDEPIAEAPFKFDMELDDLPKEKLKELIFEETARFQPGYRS
cGMP-dependent protein kinase 1 (Homo sapiens), sequence (Q13976 whole entry): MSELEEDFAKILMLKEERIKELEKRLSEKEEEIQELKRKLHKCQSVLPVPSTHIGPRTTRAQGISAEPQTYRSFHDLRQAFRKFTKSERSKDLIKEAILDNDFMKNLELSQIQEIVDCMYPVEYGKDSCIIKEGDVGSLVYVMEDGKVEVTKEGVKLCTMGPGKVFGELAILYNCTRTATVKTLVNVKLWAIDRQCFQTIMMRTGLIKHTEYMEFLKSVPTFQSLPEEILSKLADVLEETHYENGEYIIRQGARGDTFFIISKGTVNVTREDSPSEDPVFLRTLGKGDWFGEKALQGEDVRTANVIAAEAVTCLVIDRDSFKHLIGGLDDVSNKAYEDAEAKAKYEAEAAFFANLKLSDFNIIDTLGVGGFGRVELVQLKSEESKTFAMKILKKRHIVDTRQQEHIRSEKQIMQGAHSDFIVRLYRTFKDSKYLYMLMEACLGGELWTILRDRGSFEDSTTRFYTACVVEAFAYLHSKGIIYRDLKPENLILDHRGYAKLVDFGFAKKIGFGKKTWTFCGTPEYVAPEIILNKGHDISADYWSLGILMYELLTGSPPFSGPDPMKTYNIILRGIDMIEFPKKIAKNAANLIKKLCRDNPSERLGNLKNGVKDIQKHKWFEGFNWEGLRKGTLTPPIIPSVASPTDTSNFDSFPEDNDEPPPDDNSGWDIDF
Calcium/calmodulin-dependent protein kinase type 1D (Homo sapiens), sequence (Q8IU85 whole entry, looked up): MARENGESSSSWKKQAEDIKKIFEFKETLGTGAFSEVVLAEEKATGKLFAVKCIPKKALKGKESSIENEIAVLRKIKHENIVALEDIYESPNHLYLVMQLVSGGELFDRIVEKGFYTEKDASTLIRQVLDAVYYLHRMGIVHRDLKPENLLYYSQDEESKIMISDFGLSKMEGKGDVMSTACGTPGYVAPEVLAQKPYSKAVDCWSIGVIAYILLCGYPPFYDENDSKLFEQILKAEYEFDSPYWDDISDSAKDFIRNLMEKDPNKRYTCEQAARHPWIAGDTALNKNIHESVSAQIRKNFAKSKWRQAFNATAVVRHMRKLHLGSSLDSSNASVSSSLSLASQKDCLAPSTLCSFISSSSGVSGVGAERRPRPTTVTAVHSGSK
MAP kinase-interacting serine/threonine-protein kinase 1 (Homo sapiens), sequence (Q9BUB5 whole entry, looked up): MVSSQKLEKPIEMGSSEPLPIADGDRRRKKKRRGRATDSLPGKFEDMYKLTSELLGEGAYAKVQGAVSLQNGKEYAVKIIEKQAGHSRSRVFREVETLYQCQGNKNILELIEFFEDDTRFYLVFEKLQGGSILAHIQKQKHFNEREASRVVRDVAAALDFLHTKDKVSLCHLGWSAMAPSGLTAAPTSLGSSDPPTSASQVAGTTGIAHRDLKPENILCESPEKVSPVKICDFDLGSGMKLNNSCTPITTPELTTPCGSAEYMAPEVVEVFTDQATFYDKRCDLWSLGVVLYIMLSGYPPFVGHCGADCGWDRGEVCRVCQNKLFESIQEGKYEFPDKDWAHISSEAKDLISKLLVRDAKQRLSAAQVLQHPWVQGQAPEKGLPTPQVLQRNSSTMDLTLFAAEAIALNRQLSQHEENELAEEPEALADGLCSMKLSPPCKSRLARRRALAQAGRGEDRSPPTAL
Platelet-derived growth factor receptor alpha (Homo sapiens), sequence (P16234 whole entry): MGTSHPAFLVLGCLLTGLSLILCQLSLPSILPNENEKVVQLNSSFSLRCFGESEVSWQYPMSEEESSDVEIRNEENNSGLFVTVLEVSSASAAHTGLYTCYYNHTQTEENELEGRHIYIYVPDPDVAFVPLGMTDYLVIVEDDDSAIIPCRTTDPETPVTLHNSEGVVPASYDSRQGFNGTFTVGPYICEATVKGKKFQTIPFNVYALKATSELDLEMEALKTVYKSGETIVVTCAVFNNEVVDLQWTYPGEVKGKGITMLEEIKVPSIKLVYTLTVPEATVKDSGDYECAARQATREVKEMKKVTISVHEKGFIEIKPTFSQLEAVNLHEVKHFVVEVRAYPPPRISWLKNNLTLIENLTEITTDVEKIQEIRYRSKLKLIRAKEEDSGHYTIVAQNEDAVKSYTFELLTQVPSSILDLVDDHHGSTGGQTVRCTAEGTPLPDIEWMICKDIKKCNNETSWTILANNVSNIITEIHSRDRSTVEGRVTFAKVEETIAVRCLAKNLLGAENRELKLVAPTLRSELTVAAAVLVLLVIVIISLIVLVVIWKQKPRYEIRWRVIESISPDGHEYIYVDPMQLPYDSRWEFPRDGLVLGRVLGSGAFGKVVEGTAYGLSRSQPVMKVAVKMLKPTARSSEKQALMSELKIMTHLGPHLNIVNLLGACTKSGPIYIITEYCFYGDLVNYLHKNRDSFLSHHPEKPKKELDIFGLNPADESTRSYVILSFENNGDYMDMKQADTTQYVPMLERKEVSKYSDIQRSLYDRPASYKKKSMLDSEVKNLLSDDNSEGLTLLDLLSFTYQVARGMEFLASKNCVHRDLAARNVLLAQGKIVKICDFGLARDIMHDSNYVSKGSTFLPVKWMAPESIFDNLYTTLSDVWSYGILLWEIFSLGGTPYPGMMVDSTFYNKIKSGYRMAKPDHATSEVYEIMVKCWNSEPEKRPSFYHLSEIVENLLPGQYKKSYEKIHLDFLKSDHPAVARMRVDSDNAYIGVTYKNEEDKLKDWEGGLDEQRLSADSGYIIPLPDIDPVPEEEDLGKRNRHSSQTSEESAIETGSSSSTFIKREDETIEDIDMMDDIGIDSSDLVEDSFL
Testis-specific serine/threonine-protein kinase 1 (Homo sapiens), sequence (Q9BXA7 whole entry): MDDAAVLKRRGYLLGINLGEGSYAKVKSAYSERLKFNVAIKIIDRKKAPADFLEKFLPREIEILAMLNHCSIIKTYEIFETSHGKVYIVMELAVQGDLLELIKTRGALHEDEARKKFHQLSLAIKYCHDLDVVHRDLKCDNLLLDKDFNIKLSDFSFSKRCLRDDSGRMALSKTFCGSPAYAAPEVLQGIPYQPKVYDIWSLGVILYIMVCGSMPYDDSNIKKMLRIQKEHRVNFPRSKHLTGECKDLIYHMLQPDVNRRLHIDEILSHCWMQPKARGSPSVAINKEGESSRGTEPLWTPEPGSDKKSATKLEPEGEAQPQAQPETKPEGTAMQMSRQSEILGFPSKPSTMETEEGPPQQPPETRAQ

Compound: CC(C)(C)OC(=O)N[C@@H](Cc1ccccc1)C(=O)NCCBr
IC50 [1]: > 100 µM

Compound: CC(C)(C)OC(=O)N[C@@H](Cc1ccccc1)C(=O)NCCI
IC50 [1]: > 100 µM

Compound: CC(C)(C)OC(=O)N[C@@H](Cc1ccccc1)C(=O)NCCCl
IC50 [1]: > 100 µM

Compound: COC[C@H](NC(=O)[C@H](Cc1ccc(O)cc1)NC(=O)[C@H](C(C)C)N(C)C(=O)[C@H](CCCNC(=N)N)NC(=O)[C@@H]1CCCN1C(=O)[C@@H](N)CCCNC(=N)N)C(=O)NCCCC(=O)O (H-RPR[NMeV]YS(Me)[GABA]-OH)
IC50 [2]: 0.2 µM

Now from value to compound, other results behind:

IC50 [1]: > 100 µM
Compound: C=CC(=O)N(Cc1ccccc1)NC(=O)OC(C)(C)C

IC50 [1]: 16.1 µM
Compound: CC(C)(C)OC(=O)NN(Cc1ccccc1)C(=O)CI

IC50 [1]: 4.68 µM
Compound: CC(C)(C)OC(=O)NN(Cc1ccccc1)C(=O)CN1C(=O)C=CC1=O

inhibition [3]: 9%
inhibition [4]: 19%
inhibition [7]: 10%
inhibition [8]: 46%
inhibition [9]: 3%
inhibition [10]: 15%
inhibition [11]: -6%
inhibition [12]: 46%
inhibition [13]: 0%
inhibition [14]: 8%
inhibition [15]: 11%
inhibition [16]: 5%
inhibition [17]: -10%
inhibition [18]: 10%
inhibition [19]: -4%
inhibition [20]: -2%
inhibition [21]: 50%
inhibition [22]: 5%
inhibition [23]: 5%
Selectivity ratio [24]: 90
inhibition [25]: -1%
inhibition [26]: 15%
inhibition [27]: 2%
inhibition [28]: 46%
inhibition [29]: 62%
inhibition [31]: 9%
inhibition [32]: 36%
inhibition [33]: -4%
inhibition [34]: 3%
inhibition [36]: 14%
IC50 [1]: 0.58 µM
inhibition [37]: -1%
inhibition [38]: -1%
inhibition [39]: 17%
inhibition [40]: 35%
inhibition [41]: -7%
inhibition [42]: 50%
IC50 [43]: 52.6 µM
inhibition [44]: 8%
inhibition [45]: 18%
inhibition [46]: 2%
inhibition [47]: 4%
inhibition [48]: 22%
inhibition [49]: 5%
inhibition [50]: 34%
inhibition [51]: tde
inhibition [52]: 13%
inhibition [53]: -4%
Compound: C=CC(=O)[C@H](Cc1ccccc1)NC(=O)OC(C)(C)C
Ratio IC50 [5]: 37
Ratio IC50 [6]: 39
IC50 [30]: 21.5 µM
IC50 [35]: 22.9 µM
